# Compounds with a hit are over-represented: about 4.9% of the library has one in this group of screens.
# APP 5'UTR act = activates APP 5'UTR luciferase reporter; SH-SY5Y APP 5'UTR luciferase reporter, luminescence; zero percent = DMSO vehicle wells; activation, % at 2 µM; 190,000 compounds, 1% hits;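 active = activation above a set limit, based on mean plus 3 SD of controls, cut at about 140% in these data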
# STAT3 inh-1 = inhibitors of IL-6 induced STAT3 signaling | inhibition, % at 5.5 µM | 190,000 compounds, 0.89% hits | U3A cells, IL-6 STAT3-luciferase reporter, luminescence; host cell line lacks STAT1;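 active = inhibition above the mean inhibition across all screened compounds plus 3 SD, cut at about 44% in these data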;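 also: 0% = DMSO only wells and 100% = 100 µM nifuroxazide control wells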
# STAT3 act-1 = STAT3 signaling activation; U3A cells, IL-6 STAT3-luciferase reporter, luminescence; 100% = signal with IL-6 EC80 alone; activation (% of control), % at 5.6 µM; 190,000 compounds, 0.91% hits;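 active = activation above the screen-wide mean of compound activation plus 3 SD, cut at about 130% in these data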;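 also: 0% = background luminescence of wells with medium and substrate only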
#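 Test system: human U3A cells carrying STAT3-luciferase construct; control set: IL-6-only wells as 100% reference; timing: compound pre-incubation 1 h before IL-6, then 6 h stimulation at 37 °C; also added: IL-6 stimulus at 33 ng/mL final; evaluation: % activation versus median of IL-6-stimulated wells; detection: reporter luminescence signal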
# NF-kB expr up = raises NF-kB expression in human neuronal cells. fold change at 12.5 µM. 190,000 compounds, 1.6% hits. AID 1239. NF-kB reporter expression; active compounds read high; in the data active = fold change above about 3.3
# STAT1 inh = reduces IFN-gamma driven STAT1 reporter signal; AID 920; NIH 3T3 STAT1-luciferase reporter, luminescence; inhibition, % at 5.5 µM; 200,000 compounds, 0.35% hits;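 active = inhibition above a set limit, the mean inhibition across all tested compounds plus 3 SD, cut at about 34% in these data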;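 also: 0% = IFN-gamma with DMSO and 100% = IFN-gamma with 300 µM nifuroxazide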
# STAT1 act-1 = STAT1 signaling activation; NIH 3T3 STAT1-luciferase reporter, IFN-gamma, luminescence; 100% = IFN-gamma alone, no compound; activation (% of control), % at 5.5 µM; 200,000 compounds, 2.6% hits; AID 932;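 active = activation above the screen-wide mean activation plus 3 SD, cut at about 130% in these data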;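 also: raw ratio to IFN-gamma control signal so 100% means no change and 0% no light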
# STAT3 inh-2 = STAT3 inhibition, confirmation assay | AID 1265 | shares compounds with STAT3 inh-1 | 1,200 compounds, 45% hits | inhibition, % at 5.7 µM | U3A cells, IL-6 STAT3 luciferase reporter, luminescence; cell line lacks STAT1;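 active = inhibition above the hit cutoff computed for the primary STAT3 screen, cut at about 44% in these data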;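 also: 0% = IL-6 plus DMSO and 100% = IL-6 plus nifuroxazide control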
# NFkB inh 2 = NF-kappaB inhibition in STAT3 inhibitor counter-screen; inhibition, % at 5.7 µM; HEK293T NF-kB luciferase reporter, TNF-alpha induced; 1,200 compounds, 36% hits; shares compounds with STAT3 inh-1;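 active = inhibition above the mean of solvent-only control wells plus 3 SD, cutoff set per campaign, cut at about 13% in these data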;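 also: 0% = TNF-alpha with DMSO and 100% = TNF-alpha with MG high control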
# STAT1 inh 2 = counter-screen for STAT3 inhibitors: STAT1 inhibition | shares compounds with STAT3 inh-1 | NIH 3T3 STAT1-luciferase reporter, IFN-gamma induced, luminescence | inhibition, % at 5.7 µM | 1,200 compounds, 27% hits | AID 1317;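 active = inhibition above the mean plus 3 SD of solvent-only control wells, limit set per screening run, cut at about 16% in these data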;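 also: 0% = DMSO with IFN-gamma and 100% = nifuroxazide control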
# STAT3 act-2 = STAT3 activation, confirmation assay. AID 1267. U3A STAT3-luciferase reporter, IL-6 potentiation, luminescence; U3A cells lack STAT1; 100 means same as IL-6 alone. 1,200 compounds, 64% hits. shares compounds with STAT3 act-1. potentiation (% of control), % at 5.7 µM;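 active = percent activation of the STAT3 luciferase reporter above a set limit taken from the earlier primary screen, cut at about 130% in these data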;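 also: 0% = background signal of medium plus substrate and 100% = median of IL-6 with DMSO wells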
# NFkB act STAT3ct = counter-screen for STAT3 activators: NF-kappaB activation; shares compounds with STAT3 act-1; human cells, NF-kappaB reporter activation; activation (% of control), % at 5.7 µM; 1,200 compounds, 11% hits; AID 1309; in the data active = activation above about 120%;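 also: reporter induced by TNF-alpha stimulation; 100% = median of stimulated DMSO wells and 0% = no signal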
# STAT1 act-2 = activates STAT1, counter-screen to STAT3 activators; shares compounds with STAT3 act-1; activation (% of control), % at 5.7 µM; NIH 3T3 STAT1-luciferase reporter, IFN-gamma, luminescence; 1,200 compounds, 13% hits;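 active = activation above the solvent-only control well mean plus 3 SD, set per screening run, cut at about 120% in these data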;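 also: 100% = IFN-gamma with DMSO median signal so 100% means no change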
# STAT1 activ conf = confirmation of STAT1 signaling activators; 1,200 compounds, 97% hits; NIH 3T3 STAT1-luciferase reporter, IFN-gamma potentiation, luminescence; 100% = IFN-gamma EC80 alone, no compound; activation (% of control), % at 5.7 µM; shares compounds with STAT1 act-1; AID 1262;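 active = activation above a set limit carried over from the earlier primary STAT1 screen, cut at about 140% in these data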;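 also: simple ratio to median IFN-gamma plus DMSO wells so 0% means no light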
# NFkB act = NF-kappaB activation in STAT1 activator counter-screen; shares compounds with STAT1 act-1; HEK293T NF-kB luciferase reporter, TNF-alpha stimulated, luminescence; 100% = TNF-alpha with vehicle only; activation (% of control), % at 5.7 µM; 1,200 compounds, 43% hits; AID 1306;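 active = activation above the mean of solvent-only control wells plus 3 SD, set per campaign, cut at about 130% in these data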;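 also: TNF-alpha given at a submaximal dose yielding about 80% of full reporter signal; values are well signal over median control so 100% means no change and 0% no light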
# STAT3 act 2 = activates human STAT3, counter-screen to STAT1 activators; U3A cells STAT3-luciferase reporter, IL-6, luminescence; cells lack STAT1; 100 = IL-6 alone, no compound effect; shares compounds with STAT1 act-1; 1,200 compounds, 46% hits; activation (% of control), % at 5.7 µM;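 active = activation above the solvent-only control well mean plus 3 SD, set per plate batch, cut at about 110% in these data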;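 also: 0% = no luminescence and 100% = median IL-6 plus DMSO wells; higher means more STAT3 reporter activation so hits are non-selective activators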
# * hit, by the source's call; · = not tested or not shown.
SMILES,APP 5'UTR act,STAT3 inh-1,STAT3 act-1,NF-kB expr up,STAT1 inh,STAT1 act-1,STAT3 act-2,NFkB act STAT3ct,STAT1 act-2,others
CSc1nc(O)c(/C=C2\C=Nc3ccccc32)[nH]1,4.8,-45.3,138.4*,1.54,-23.4,121.0,146.1*,112.4,123.1*,
Cc1nn(Cc2c(F)c(F)c(F)c(F)c2F)c(C)c1NC(=O)c1cccc(COc2ccc(Cl)cc2)c1,50.5,-3.2,109.4,1.9,-8.4,107.6,·,·,·,
CCc1ccc(NC(=O)c2cnc3scc(C)n3c2=O)cc1,60.7,-67.6,154.0*,2.06,-32.0,126.5,164.6*,114.9,137.8*,
COc1ccc(/C=N/Nc2cc(OC)ncn2)cc1,202.7*,51.4*,58.6,6.78*,-58.6,152.4*,·,·,·,STAT3 inh-2=3.0;NFkB inh 2=-24.8;STAT1 inh 2=-138.5;STAT1 activ conf=227.5*;NFkB act=97.6;STAT3 act 2=84.0
O=C(COC(=O)/C=C/c1ccccc1[N+](=O)[O-])NC1CC1,7.8,-43.6,149.4*,0.82,13.3,86.0,142.1*,99.9,82.6,
O=C(COC(=O)c1cccc(C(=O)OCC(=O)NC2CC2)n1)NC1CC1,12.2,-2.2,107.9,1.14,-9.7,107.6,·,·,·,
Cc1ccc(CN2C3CCCC2CC(NC(=O)c2ccc(C)cc2)C3)cc1 (centres undefined),1.0,7.8,96.8,1.14,1.9,97.9,·,·,·,
O=C1CCC/C(=N\NC(=O)c2ccc(CSc3cccc4cccnc34)cc2)C1,-8.2,7.1,99.7,1.17,-2.1,100.6,·,·,·,
Cc1cccc(N2CCN(C(=O)c3cn4ccccc4n3)CC2C)c1 (centres undefined),0.6,17.0,91.5,1.21,1.7,98.1,·,·,·,
COc1ccc(S(=O)(=O)Nc2c(C(=O)O)[nH]c3ccccc23)c(OC)c1,-2.5,-73.4,165.9*,0.95,3.0,97.2,159.4*,104.7,99.5,
Cc1cc(C)n2nc(Nc3ccccc3)cc2n1,27.5,-62.2,157.3*,1.96,18.2,83.5,167.8*,112.5,105.4,
CCc1cccc(C)c1NC(=S)N(CCN(C)C)C(C)c1cccnc1 (centres undefined),-6.1,0.7,105.1,1.22,2.5,95.8,·,·,·,
C=C(C)C1CC=C(C)/C(=N/NC(=O)COc2ccccc2Cl)C1 (centres undefined),1.9,2.7,96.0,0.75,-2.9,102.5,·,·,·,
CCOC(=O)NC(Nc1ccc(OC)cc1)(C(F)(F)F)C(F)(F)F,-3.4,-0.4,98.5,1.05,3.8,96.7,·,·,·,
O=C(CCc1ccccc1)c1ccc2c(c1)OCCCO2,127.4,-2.5,103.3,3.06,-25.9,123.8,·,·,·,
Nc1n[nH]c(-c2ccccc2[N+](=O)[O-])n1,-12.9,-8.8,105.1,1.06,-10.4,109.2,·,·,·,
CC1(C)CC(=O)C(c2c[nH]c3ccccc23)C(=O)C1,11.5,-54.9,152.2*,0.87,5.2,93.7,163.4*,109.4,102.9,
O=C(c1ccccn1)N1CC=C(c2ccccc2)CC1,18.6,7.0,94.7,1.46,-6.0,106.3,·,·,·,
O=c1c2c(nc3cc(-c4ccc(F)cc4)[nH]n13)CCCC2,167.6*,52.7*,55.6,3.36*,-83.8,176.7*,·,·,·,STAT3 inh-2=18.9;NFkB inh 2=-26.7;STAT1 inh 2=-133.4;STAT1 activ conf=240.4*;NFkB act=115.1;STAT3 act 2=92.5
O=C(COC(=O)/C=C/c1ccccc1[N+](=O)[O-])NC1CCS(=O)(=O)C1 (centres undefined),-0.1,-38.3,139.6*,0.95,24.7,76.7,186.6*,116.9,126.1*,
c1ccc(-c2cc3ccccc3nc2N2CCCC2)cc1,3.2,-38.0,136.4*,1.02,19.0,82.9,95.3,102.9,97.5,
Cc1ccc2oc(-c3cccc(NC(=O)Cn4cnc5c(=O)n(C)c(=O)n(C)c54)c3)nc2c1,94.4,4.4,97.4,2.56,-15.3,112.8,·,·,·,
COc1ccccc1C(=O)NNC1=C(C(=O)C(F)(F)F)CCC1,11.2,-62.7,150.3*,0.44,-3.9,103.5,127.6,105.5,101.8,
COc1ccc(C2=CC(c3ccc(Cl)cc3)n3cnnc3N2)cc1OC (centres undefined),18.7,0.6,105.0,0.86,-10.1,108.2,·,·,·,
COc1ccccc1-c1nnc(Nc2nc3c(OC)cccc3s2)o1,-87.1,-45.0,141.9*,2.5,-31.3,127.0,110.1,137.3*,141.1*,
O=c1c(N=Nc2ccc(O)cc2)c(-c2ccccc2)[nH]n1-c1ccc([N+](=O)[O-])cc1,-20.1,25.6,81.8,0.92,1.4,98.3,·,·,·,
Cc1cc(C)c(C#N)c(SCC(=O)Nc2ccccc2C)n1,10.1,5.4,97.2,1.39,3.8,97.0,·,·,·,
Cc1coc(NC(=O)CSc2nc(-c3ccc(Cl)cc3)cc(C(F)(F)F)c2C#N)n1,20.4,-36.6,137.7*,1.04,0.0,100.0,130.4,104.5,102.6,

# Source: PubChem (several laboratories)
